“And” between values parts separate entries of the source, which are not always exact repeats. Identical values can stand only once. “Also recorded” adds a separate entry of the source. Like-named read-outs stand apart in the source and are kept apart here.
Columns and labels:
RBCs [1] = assay: BEN metabolism in 10% RBCs with ALDH and AO inhibitor; format: in vitro ADME, human; conditions: for inhibition of BEN metabolism (conversion of BEN to BA) in RBC: 10% RBCs in plasma, inhibitor 150 μM
purified human ALDH1A1 = molecular target: T1, purified human ALDH1A1 (Homo sapiens, UniProt P00352); assay: Metabolism using purified ALDH isoforms: ALDH1A1; format: biochemical
T1 sequence (P00352 1-501): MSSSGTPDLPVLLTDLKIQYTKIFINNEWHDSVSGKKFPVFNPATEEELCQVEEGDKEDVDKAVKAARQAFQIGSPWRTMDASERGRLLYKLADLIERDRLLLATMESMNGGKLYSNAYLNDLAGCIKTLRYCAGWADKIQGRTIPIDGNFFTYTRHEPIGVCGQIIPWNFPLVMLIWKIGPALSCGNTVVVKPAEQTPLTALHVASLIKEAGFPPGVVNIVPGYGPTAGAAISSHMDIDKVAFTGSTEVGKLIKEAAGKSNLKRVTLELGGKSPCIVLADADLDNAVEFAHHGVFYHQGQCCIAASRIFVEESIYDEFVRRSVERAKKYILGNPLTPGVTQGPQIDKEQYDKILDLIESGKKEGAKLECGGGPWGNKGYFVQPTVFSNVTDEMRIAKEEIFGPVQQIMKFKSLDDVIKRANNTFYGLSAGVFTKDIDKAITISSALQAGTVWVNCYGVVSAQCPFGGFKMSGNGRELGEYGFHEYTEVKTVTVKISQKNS
Outline: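 Purified human ALDH1A1 (5 μg/mL) in […] pH 7.4 with 200 mM KCl and 4 mM DTT, plus test compound at 1000 ng/mL. Pre-incubated 10 min at 37 °C, then started with NAD or […] (1 mM) as the isozyme requires. Sampled at 0–60 min into H2SO4, acetonitrile-extracted, and parent and […] measured by LC-MS/MS. Inhibition arms used anti-ALDH1A1 antibody or disulfiram. Three independent experiments; rate normalised per μg enzyme.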

[2] = humans, after 9 mg/m^2; cited from earlier work
CYP3A = conditions: preliminary experiments; cited from earlier work
ALDH5A1 = molecular target: T2, ALDH5A1 (Homo sapiens, UniProt P51649); assay: Metabolism using purified ALDH isoforms: ALDH5A1; format: biochemical; conditions: purified ALDH5A1, BEN 1000 ng/mL
T2 sequence (P51649 48-535): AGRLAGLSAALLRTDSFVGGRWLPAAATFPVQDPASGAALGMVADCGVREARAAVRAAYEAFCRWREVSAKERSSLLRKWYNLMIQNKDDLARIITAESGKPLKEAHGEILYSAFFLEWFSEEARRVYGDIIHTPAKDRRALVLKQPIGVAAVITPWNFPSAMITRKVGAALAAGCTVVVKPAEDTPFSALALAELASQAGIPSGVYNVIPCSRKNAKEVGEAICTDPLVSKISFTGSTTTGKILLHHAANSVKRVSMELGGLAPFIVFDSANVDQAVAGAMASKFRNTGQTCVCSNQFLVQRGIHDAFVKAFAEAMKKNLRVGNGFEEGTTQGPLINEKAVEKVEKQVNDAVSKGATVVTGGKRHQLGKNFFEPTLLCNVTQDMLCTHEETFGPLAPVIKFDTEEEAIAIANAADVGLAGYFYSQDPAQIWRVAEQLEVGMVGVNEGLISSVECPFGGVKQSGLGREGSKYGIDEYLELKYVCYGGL

[3] = system: renal carcinoma cells (RCC); conditions: cited from earlier work
[4] = preliminary experiments; cited from earlier work
RBCs [5] = format: in vitro ADME, human; conditions: 10% RBCs, all incubations (with and without CO or N2), BEN 3 μg/mL
BEN blood partitioning = format: in vitro ADME, human; conditions: 50% RBCs in plasma, on ice
Outline: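 Blood (50% RBCs in plasma) held on ice with 1 mM disulfiram for 10 min, then dosed with test compound at 1000 ng/mL final. Blood sampled at 5–30 min and spun at 12,000 × g for 2 min; plasma acidified with H2SO4 and analysed by LC-MS/MS. Run in parallel in 100% plasma, in triplicate. Ratio taken as plasma-only concentration divided by plasma concentration from the 50%-RBC incubation.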

[6] = mice, after 20 mg/kg BEN; cited from earlier work
[7] = but not plasma; cited from earlier work
ALDH3A1 = molecular target: T3, ALDH3A1 (Homo sapiens, UniProt P30838); assay: Metabolism using purified ALDH isoforms: ALDH3A1; format: biochemical; conditions: purified ALDH3A1, BEN 1000 ng/mL
T3 sequence (P30838 1-453): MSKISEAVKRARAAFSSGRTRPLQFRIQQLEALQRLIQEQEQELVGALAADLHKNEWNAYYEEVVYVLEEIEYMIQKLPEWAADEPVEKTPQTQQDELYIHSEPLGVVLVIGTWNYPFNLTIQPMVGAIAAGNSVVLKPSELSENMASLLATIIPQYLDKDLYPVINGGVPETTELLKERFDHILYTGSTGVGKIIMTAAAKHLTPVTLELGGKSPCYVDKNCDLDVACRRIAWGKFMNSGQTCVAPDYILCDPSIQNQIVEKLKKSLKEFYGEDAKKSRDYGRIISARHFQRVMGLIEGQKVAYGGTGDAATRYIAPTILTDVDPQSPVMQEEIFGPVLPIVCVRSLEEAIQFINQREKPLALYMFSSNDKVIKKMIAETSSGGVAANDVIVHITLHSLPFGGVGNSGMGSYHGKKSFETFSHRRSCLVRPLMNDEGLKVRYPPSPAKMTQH

RBCs [8] = assay: Apparent Vmax and Km determination in 10% RBCs in plasma; format: in vitro ADME, human
RBCs [9] = assay: Effect of RBC concentration on BEN metabolism; format: in vitro ADME, human; conditions: BEN 10 μg/mL, 37 °C
Outline: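 RBCs taken from the bottom of the packed layer, avoiding the buffy coat, and resuspended in plasma at 0, 0.1, 1 and 10%. Test compound spiked at 10 μg/mL and incubated at 37 °C in a shaking bath. Aliquots taken from 0 to 360 min and at 24 h; remaining parent measured by LC-MS/MS.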

lysed RBCs = assay: BEN in lysed blood; format: in vitro ADME, human
Outline: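 10% RBCs in plasma lysed by three freeze-thaw cycles and incubated at 37 °C alongside unlysed cells. Test compound added at 10 μg/mL final; sampled at 5, 60, 120 and 180 min. In a cofactor arm, NADH or NADPH (500 μM final) was added to lysed RBCs and sampling ran from 5 to 120 min. Parent quantified by LC-MS/MS.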

[10] = cited from earlier work
ALDH2 = molecular target: T4, ALDH2 (Homo sapiens, UniProt P05091); assay: Metabolism using purified ALDH isoforms: ALDH2; format: biochemical; conditions: purified ALDH2, BEN 1000 ng/mL
T4 sequence (P05091 18-517): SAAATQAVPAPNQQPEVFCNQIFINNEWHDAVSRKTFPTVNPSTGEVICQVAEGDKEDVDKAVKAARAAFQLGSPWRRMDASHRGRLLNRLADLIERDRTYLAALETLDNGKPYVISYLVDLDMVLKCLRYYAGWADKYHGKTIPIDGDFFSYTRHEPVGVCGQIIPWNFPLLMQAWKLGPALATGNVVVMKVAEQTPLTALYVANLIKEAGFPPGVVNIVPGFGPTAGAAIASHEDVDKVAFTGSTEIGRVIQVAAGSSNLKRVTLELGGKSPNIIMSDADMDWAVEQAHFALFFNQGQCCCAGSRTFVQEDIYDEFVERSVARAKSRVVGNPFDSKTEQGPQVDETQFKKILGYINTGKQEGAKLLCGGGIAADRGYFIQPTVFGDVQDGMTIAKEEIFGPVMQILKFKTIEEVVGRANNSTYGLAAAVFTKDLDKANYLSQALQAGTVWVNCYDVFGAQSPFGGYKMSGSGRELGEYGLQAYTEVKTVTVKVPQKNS

RXF-393 = conditions: mice, RXF-393 implanted subcutaneously or orthotopically under the renal capsule; cited from earlier work
[11] = Lot 4 +7 days (7 day old blood stored at 4 °C), 10% RBCs
[12] = mean over the lots of Table 1, 10% RBCs

In the case of `CCN(CC)C(=S)SSC(=S)N(CC)CC` [disulfiram], the “inhibition of BEN metabolism (conversion of BEN to BA) in RBC” value (RBCs [1]; BEN 1 μg/mL) is reported as “inhibited; also recorded: almost complete inhibition” and the “inhibition of BEN metabolism by purified ALDH1A1” value (purified human ALDH1A1; reaction mixture with 4 mM DTT, antibodies at 100x) is reported as “did not inhibit”.

In the case of `CC1=CC(=O)c2ccccc2C1=O` [menadione], the “inhibition of BEN metabolism compared with vehicle control” value (RBCs [1]; 3 mM menadione, 1.5% DMSO v:v, 10% RBCs) is reported as “DMSO alone (1.5% DMSO v:v) caused the same extent of inhibition” and the “inhibition of BEN metabolism (conversion of BEN to BA) in RBC” value (RBCs [1]; BEN 1 μg/mL) is reported as “not inhibited; also recorded: only a partial inhibitory effect”.

For `Cc1cc(N(CCOS(C)(=O)=O)CCOS(C)(=O)=O)ccc1C=O` [BEN, 4-[bis[2-[(methylsulfonyl)-oxy]ethyl]amino]-2-methyl-benzaldehyde], the exposures observed [2] is listed as 14.5 ng/mL, the “metabolism in liver microsomal fraction” value (CYP3A) is listed as “undergoes N-dealkylation” and the “ability of isoform to metabolize BEN” value (ALDH5A1) is listed as “ALDH1A1 was the only isoform that showed the ability to metabolize BEN”. The “activity in the NCI 60 cell line screen” value [3] was “specific activity against renal carcinoma cells (RCC)”, the “amount of BEN remaining” value (RBCs [1]; control sample without inhibitor, 10% RBCs, BEN 1 μg/mL) was 0.5% and the “metabolism in cytosolic fraction” value [4] was “oxidized”. The “time after which the concentration of BEN was halved” value (RBCs [5]) was “approximately 60 min”, the “time by which the equilibrium between RBCs and plasma was complete” value (BEN blood partitioning) was ≤ 5 min and the “average plasma to whole blood partition ratio” value (BEN blood partitioning; disulfiram 1 mM, BEN 1000 ng/mL, triplicate) was 1.25 ± 0.08. For the same compound, the exposures observed [6] was 16 ng/mL, the “conversion in whole blood” value [7] was “rapidly converted to its carboxylic acid analogue (BA)” and the “ability of isoform to metabolize BEN” value (ALDH3A1) was “ALDH1A1 was the only isoform that showed the ability to metabolize BEN”. For the same compound, the “starting concentrations that display linear metabolism” value (RBCs [8]; 10% RBCs) was “below 400 ng/mL”, the Cl (RBCs [8]; Lot 1 human blood, 10% RBCs) was 0.333 mL/min and the Km (RBCs [8]; Lot 1 human blood, 10% RBCs) was 196.3 ng/mL. For the same compound, the Vmax (RBCs [8]; Lot 1 human blood, 10% RBCs) was 65.44 ng/mL^−1•min^−1•[10% RBC]^−1, the Cl (RBCs [8]; Lot 2 human blood, 10% RBCs) was 0.2736 mL/min and the Km (RBCs [8]; Lot 2 human blood, 10% RBCs) was 319.5 ng/mL. The Vmax (RBCs [8]; Lot 2 human blood, 10% RBCs) was 87.42 ng/mL^−1•min^−1•[10% RBC]^−1, the Cl (RBCs [8]; Lot 3 human blood, 10% RBCs) was 0.282 mL/min and the Km (RBCs [8]; Lot 3 human blood, 10% RBCs) was 256.2 ng/mL. For the same compound, the Vmax (RBCs [8]; Lot 3 human blood, 10% RBCs) was 72.27 ng/mL^−1•min^−1•[10% RBC]^−1, the Cl (RBCs [8]; [11]) was 0.1432 mL/min and the Km (RBCs [8]; [11]) was 699.6 ng/mL. The Vmax (RBCs [8]; [11]) was 100.2 ng/mL^−1•min^−1•[10% RBC]^−1, the Cl (RBCs [8]; Lot 4 human blood, 10% RBCs) was 0.1859 mL/min and the Km (RBCs [8]; Lot 4 human blood, 10% RBCs) was 609.8 ng/mL. The Vmax (RBCs [8]; Lot 4 human blood, 10% RBCs) was 113.4 ng/mL^−1•min^−1•[10% RBC]^−1, the Cl (RBCs [8]; Lot 5 human blood, 10% RBCs) was 0.1588 mL/min and the Km (RBCs [8]; Lot 5 human blood, 10% RBCs) was 481.8 ng/mL. The Vmax (RBCs [8]; Lot 5 human blood, 10% RBCs) was 76.5 ng/mL^−1•min^−1•[10% RBC]^−1, the Cl (RBCs [8]; Lot 6 human blood, 10% RBCs) was 0.1836 mL/min and the Km (RBCs [8]; Lot 6 human blood, 10% RBCs) was 371.2 ng/mL. The Vmax (RBCs [8]; Lot 6 human blood, 10% RBCs) was 68.16 ng/mL^−1•min^−1•[10% RBC]^−1, the “Average apparent Km” value (RBCs [8]; human RBC, abstract) was 373 ng/mL and the “Cl, Mean” value (RBCs [8]; [12]) was 0.22 mL/min. For the same compound, the “Vmax, Mean” value (RBCs [8]; [12]) was 83.3 ng/mL^−1•min^−1•[10% RBC]^−1, the “ability of isoform to metabolize BEN” value (purified human ALDH1A1; purified ALDH1A1, BEN 1000 ng/mL) was “showed the ability to metabolize BEN” and the “rate of disappearance of BEN” value (purified human ALDH1A1; three independent experiments, 5 μg/mL purified enzyme, BEN 1000 ng/mL, 37 °C) was 0.172 ng/min/μg of enzyme and 0.224 ng/min/μg of enzyme and 0.154 ng/min/μg of enzyme. It also gave a BEN remaining (RBCs [9]; 10% RBCs, after 6 hours) of 5%, a BEN remaining (RBCs [9]; 10% RBCs, after one hour) of 54% and a BEN remaining (RBCs [9]; no RBCs, after 6 hours) of 59%. For the same compound, the BEN remaining (RBCs [9]; no RBCs, after one hour) was 99%, the “metabolism of BEN by lysed RBCs” value (lysed RBCs; 10% RBCs lysed by freeze-thaw, no cofactor added) was “did not metabolize BEN” and the “metabolism of BEN by lysed RBCs” value (lysed RBCs; 10% lysed RBCs + NADH 500 μM) was “restored the ability of lysed RBCs to metabolize BEN”. The “metabolism of BEN by lysed RBCs” value (lysed RBCs; 10% lysed RBCs + NADPH 500 μM) was “partially restored the ability of lysed RBCs to metabolize BEN”, the “in vitro half-life in plasma” value [10] was 22 min and the “ability of isoform to metabolize BEN” value (ALDH2) was “ALDH1A1 was the only isoform that showed the ability to metabolize BEN”. The antitumor activity (RXF-393) was “demonstrated antitumor activity”.

— publication PMC4545378 (Cancer chemotherapy and pharmacology, 2015)
